A selection: hits, their analogues and other compounds. The true share with any hit is near 2.1%.
EBI2 block – EBI2 (human) antagonism. P32249. EBI2 beta-arrestin recruitment, luminescence, 7a,25-OHC stimulated. inhibition, % at 5 µM. 0.81% of 360,000 active. AID 651636; in the data active means inhibition above about 38%;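 further: enzyme fragment complementation signal reports receptor beta-arrestin coupling in cells; 0% = agonist plus DMSO wells and 100% = wells without agonist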
CCR6 antag – antagonists of human CCR6 receptor; inhibition, % at 20 µM; 0.49% of 340,000 active; P51684; AID 493098; CHO-K1 CCR6 PathHunter beta-arrestin, luminescence, CCL20-stimulated;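 active means compounds whose inhibition of the agonist-driven luminescence signal at 20 µM reaches about 50%, limit read from the data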;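 further: cells stimulated with CCL20 at 14 nM final; plate controls were DMSO with CCL20 for no effect and DMSO without agonist for full effect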
CXCR6 inh – CXCR6 (human) receptor inhibition. 0.36% of 360,000 active. O00574. CHO-K1 PathHunter CXCR6 beta-arrestin, luminescence. inhibition, % at 20 µM; in the data active means inhibition above about 34%, passing the limit was not always enough;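 further: antagonist mode with CXCL16 agonist at 10 nM final; 0% = 10 nM CXCL16 with DMSO and 100% = unstimulated wells without agonist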
APJ antagonist – antagonists of human APJ apelin receptor | P35414 | CHO-K1 APJ beta-arrestin complementation, luminescence | inhibition, % at 20 µM | 0.32% of 330,000 active | AID 2521;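 active means inhibition above about 40% at 20 µM, limit read from the data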;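 further: cells challenged with 10 nM apelin-13 agonist together with compound; plate controls were apelin-13 plus DMSO wells for no effect and DMSO wells lacking apelin-13 for full effect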
Target sequence (P35414 whole entry, looked up): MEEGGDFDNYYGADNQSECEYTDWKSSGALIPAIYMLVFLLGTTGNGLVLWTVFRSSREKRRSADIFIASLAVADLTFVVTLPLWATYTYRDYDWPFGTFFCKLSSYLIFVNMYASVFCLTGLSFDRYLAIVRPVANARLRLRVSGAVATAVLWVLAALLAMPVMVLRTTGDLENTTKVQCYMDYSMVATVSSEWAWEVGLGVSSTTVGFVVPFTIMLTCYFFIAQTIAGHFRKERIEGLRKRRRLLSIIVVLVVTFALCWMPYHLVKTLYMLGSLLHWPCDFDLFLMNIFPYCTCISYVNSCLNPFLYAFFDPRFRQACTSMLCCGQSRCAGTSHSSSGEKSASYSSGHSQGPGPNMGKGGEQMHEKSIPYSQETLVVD
m5-HT2A agonist – activates the mouse 5-HT2A serotonin receptor; CHO-K1 mHTR2A beta-arrestin complementation, luminescence; percent of 30 µM serotonin response; P35363; AID 624169; 0.66% of 360,000 active; activation, % at 7.6 µM;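 active means activation above a run cutoff, the mean activation of all tested compounds plus 3 SD, cut at about 14% in these data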;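 further: 0% = plate median of compound wells and 100% = 30 µM serotonin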
APJ agonist – APJ receptor agonism; activation, % at 20 µM; 0.11% of 330,000 active; CHO-K1 APJ PathHunter beta-arrestin, luminescence; 0% DMSO wells, 100% apelin;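 active means activation more than six SD over the plate average, tested at 20 µM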;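 further: 0% = DMSO alone and 100% = apelin-13 at 10 nM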
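Material: CHO-K1 APJ beta-arrestin complementation cell line; Input: cell density 1000 per well; Incubation: compound stimulation 90 min at 25 °C, detection 60 min; Signal: luminescence from split beta-galactosidase complementation, Galacton Star/Emerald II substrate; Controls: DMSO-only wells as negative, 10 nM Apelin-13 as positive control.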
The depositor's hits bear a star; . = not tested or not shown.

SMILES | EBI2 block | CCR6 antag | CXCR6 inh | APJ antagonist | m5-HT2A agonist | APJ agonist
C[C@@H](C(=O)Nc1ccc2ccccc2c1)[C@@H]1C[C@@]1(C)[C@@H](NC(=O)c1ccccc1)c1ccccc1 | 54* | 7 | 2 | -15 | -10 | 5
Cc1sc(Nc2ccc([N+](=O)[O-])cc2)nc1-c1c(C)n(C)n(-c2ccccc2)c1=O | 7 | 37 | 14 | 18 | -3 | -5
COc1ccc(CCNC(=O)C2CCN(C(=O)c3ccccc3)CC2)cc1 | . | 57* | . | 5 | . | -3
O=C(O)c1cc(O)c2c(c1)C(=O)c1cccc(O)c1C2=O | 5 | 79* | 48* | -2 | 3 | 13
COc1cccc(C(=O)NCC[N+](C)(C)C)c1 | 0 | . | 1 | . | 0 | .
Cc1cc(C(=O)N2CCN(Cc3ccc4c(c3)OCO4)CC2)on1 | -9 | -1 | 1 | -5 | 1 | -5
C=CCc1cccc(/C=N/NC(=O)C(C)Nc2ccc(C)cc2)c1O (stereo not given) | 41* | 29 | -6 | 10 | -5 | -1
N#Cc1c(SCc2ccccc2)nc(N2CCOCC2)c2c1CCCC2 | 30 | 10 | 6 | 15 | -8 | -1
CCSCCC(NC1=CC(=O)CC(C)(C)C1)C(=O)O (stereo not given) | -6 | 5 | -7 | -15 | -5 | -2
Oc1c(Br)cc(Br)cc1C=Nc1ccc2[nH]ncc2c1 | 3 | 9 | 10 | -103 | 3 | 14*
O=C(N/N=C\c1cc(Br)ccc1O)c1ccc(S(=O)(=O)N2CCCCC2)cc1 | 58* | 15 | -3 | -12 | -2 | 0
COC(=O)c1ccc(NC(=O)Cn2nc(SC)n(N)c2=S)cc1 | 7 | 3 | 1 | -15 | -3 | -6
O=C(O)c1ccc(-c2ccc(/C=N/Nc3ccc([N+](=O)[O-])cc3)o2)cc1 | 17 | 45 | 13 | 39 | -1 | -7
Cc1ccc(-n2c(Cl)c(Cl)nc(Cl)c2=O)cc1 | 52* | 82* | 61* | . | 5 | .
O=C(OCn1ncc(Br)c(Br)c1=O)c1ccc(F)cc1 | 50* | 44 | 47* | 21 | -5 | -1
Cc1ccc(C(=O)N2[C@@H]3CN(C)C(=O)[C@@]2(C)[C@H]2C(=O)N(Cc4ccccc4)C(=O)[C@@H]32)cc1 | -8 | 0 | 8 | . | -2 | .
CC(=NNc1ccc2ccccc2n1)c1ccccc1O | 15 | . | 56* | . | -4 | .
COc1ccc(C(Nc2ccccn2)c2c(NC(=O)c3ccco3)sc(C)c2C)cc1OC (stereo not given) | 6 | 11 | 3 | 19 | 0 | -4
CCC(=O)N1CCCc2cc(S(=O)(=O)N3CCN(c4ncccn4)CC3)ccc21 | -10 | 18 | -7 | 11 | 21* | -1
N#Cc1ccc(Nc2nc(-c3ccc(O)cc3O)cs2)cc1C(F)(F)F | 56* | 4 | -23 | 3 | 1 | 6
O=C1c2cccc3c([N+](=O)[O-])ccc(c23)C(=O)N1c1nccs1 | 15 | 73* | 43* | 27 | 0 | 0
O=C(/C=C/c1ccccn1)c1ccc(Br)cc1O | 13 | 17 | -1 | . | 0 | .
CC(C)SC1=NC(C)(C)C=C(/C=C/c2ccc(Cl)cc2Cl)N1 | 6 | 51* | 14 | 1 | 2 | -9
CCC(=O)c1ccc(OCC(=O)N2CCN(S(=O)(=O)c3ccc(Cl)s3)CC2)cc1 | 42 | 10 | -8 | -13 | -2 | -2
CC(=O)Nc1ccc(N=Cc2c(O)c(C(=O)Nc3ccccc3)cc3ccccc23)cc1 | . | -19 | . | -29 | . | 3
Cc1cc(C)c2c(c1)/C(=C/C(=O)c1ccc(Br)s1)C(=O)N2 | 74* | 15 | 9 | -2 | 3 | 2
O=C(NCCCCc1ccccc1)c1cccc(NC(=O)c2ccccc2)c1 | 6 | 11 | 0 | . | 4 | .
O=C1Nc2ccc(Br)cc2/C1=N\N=C\C1=C(N2CCOCC2)C(=C/c2ccccc2)/CC1 | 7 | 55* | 41* | . | -3 | .
CCc1c(C)c2ccc(OCC(=O)N(C)C)c(C)c2oc1=O | 1 | 5 | -4 | 10 | 2 | 1
CC1(C)Cc2ccccc2C(N/N=C/c2cccc(F)c2)=N1 | -3 | 15 | 2 | -11 | -3 | 0

Compound activity from PubChem BioAssay.
